Experiments:
[1] = molecular target: Cyclin-dependent kinase 2/cyclin E1 (Homo sapiens, UniProt P24941); experiment: Inhibition of CDK2/CycE (unknown origin) in presence of [gamma-33P]ATP; type: protein-complex assay
[2] = molecular target: Mitogen-activated protein kinase 1 (Homo sapiens, UniProt P28482); experiment: Inhibition of ERK2 (unknown origin) in presence of [gamma-33P]ATP
[3] = molecular target: Hepatocyte growth factor receptor (Homo sapiens, UniProt P08581); experiment: Inhibition of MET (unknown origin) in presence of [gamma-33P]ATP
[4] = molecular target: Serine/threonine-protein kinase 26 (Homo sapiens, UniProt Q9P289); experiment: Inhibition of MST4 (unknown origin) in presence of [gamma-33P]ATP
[5] = molecular target: Mitogen-activated protein kinase 14 (Homo sapiens, UniProt Q16539); experiment: Inhibition of P38alpha (unknown origin) in presence of [gamma-33P]ATP
[6] = molecular target: Non-receptor tyrosine-protein kinase TYK2 (Homo sapiens, UniProt P29597); experiment: Inhibition of TYK2 (unknown origin) in presence of [gamma-33P]ATP
[7] = molecular target: Mitogen-activated protein kinase kinase kinase 9 (Homo sapiens) (UniProt P80192); experiment: Inhibition of N-terminal 6His-tagged recombinant human MLK1 (134 to 414 residues) expressed in baculovirus infected Sf21 cells assessed as residual activity at 0.1 uM relative to control
[8] = molecular target: Ribosomal protein S6 kinase alpha-1 (Rattus norvegicus) (UniProt Q63531); experiment: Inhibition of N-terminal His6 and HA (YPYDV PDYA) tagged recombinant full-length (1 to end residues) rat Rsk1 expressed in baculovirus infected Sf21 cells assessed as residual activity at 0.1 uM relative to control
[9] = molecular target: Homeodomain-interacting protein kinase 1 (Homo sapiens) (UniProt Q86Z02); experiment: Inhibition of N-terminal 6His-tagged recombinant human HIPK1 (158 to 555 residues) expressed in baculovirus infected Sf21 cells assessed as residual activity at 1 uM relative to control
[10] = molecular target: Serine/threonine-protein kinase Nek3 (Homo sapiens) (UniProt P51956); experiment: Inhibition of N-terminal 6His-tagged recombinant full length human NEK3 expressed in baculovirus infected Sf21 cells assessed as residual activity at 1 uM relative to control
[11] = molecular target: RAC-alpha serine/threonine-protein kinase (Homo sapiens, UniProt P31749); experiment: Inhibition of N-terminal His6 tagged recombinant full-length human PKBalpha expressed in baculovirus infected Sf21 cells assessed as residual activity at 1 uM relative to control
[12] = molecular target: Serine/threonine-protein kinase ULK3 (Homo sapiens) (UniProt Q6PHR2); experiment: Inhibition of N-terminal 6His-tagged recombinant human full-length ULK3 expressed in baculovirus infected Sf21 cells assessed as residual activity at 1 uM relative to control
T98G = experiment: Antiproliferative activity against human T98G cells assessed as inhibition of cell growth incubated for 72 hrs by cell-titer glo assay; type: functional, cell-based
HCC1806 = experiment: Antiproliferative activity against human HCC1806 cells assessed as inhibition of cell growth incubated for 72 hrs by cell-titer glo assay; type: functional, cell-based; conditions: HCC1806, 72 h
Outline: (§1)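 Cells seeded at 10,000–30,000/cm² (adherent) or 100,000/mL (nonadherent) in medium with 10% fetal calf serum; after 24 h, treated in duplicate with serial dilutions for 72 h. Viable cell number read by CellTiter-Glo luminescence; IC50 from sigmoidal fit; at least two independent experiments.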

HCT-116 = experiment: Antiproliferative activity against human HCT-116 cells assessed as inhibition of cell growth incubated for 72 hrs by cell-titer glo assay; type: functional, cell-based; conditions: HCT-116, 72 h; outline: as §1
SW948 = experiment: Antiproliferative activity against human SW948 cells assessed as inhibition of cell growth incubated for 72 hrs by cell-titer glo assay; type: functional, cell-based; conditions: SW948, 72 h
COLO 320 = experiment: Antiproliferative activity against human COLO 320 cells assessed as inhibition of cell growth incubated for 72 hrs by cell-titer glo assay; type: functional, cell-based; conditions: COLO 320, 72 h
Outline: (§2)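 Cells seeded 10,000–30,000/cm² (adherent) or 100,000/mL (suspension) in medium with 10% fetal calf serum; after 24 h treated in duplicate with serial dilutions for 72 h. Viable cells read by CellTiter-Glo luminescence; IC50 from sigmoidal fit; at least two independent experiments.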

CAKI-2 = experiment: Antiproliferative activity against human CAKI-2 cells assessed as inhibition of cell growth incubated for 72 hrs by cell-titer glo assay; type: functional, cell-based; conditions: CAKI-2, 72 h; outline: as §2
SK-LU-1 = experiment: Antiproliferative activity against human SK-LU-1 cells assessed as inhibition of cell growth incubated for 72 hrs by cell-titer glo assay; type: functional, cell-based; conditions: SK-LU-1, 72 h
[13] = Antiproliferative activity against human A2780cis cells assessed as inhibition of cell growth incubated for 72 hrs by cell-titer glo assay; type: functional, cell-based; outline: as §2
OVCAR-8 = experiment: Antiproliferative activity against human OVCAR-8 cells assessed as inhibition of cell growth incubated for 72 hrs by cell-titer glo assay; type: functional, cell-based; conditions: OVCAR-8, 72 h
Outline: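 Cells from ATCC or ECACC, kept in supplier-recommended medium with 1% penicillin-streptomycin at 37°C, 5% CO₂. Seeded at 10,000–30,000/cm² (adherent) or 100,000/mL (nonadherent) in medium with 10% fetal calf serum. Dosed after 24 h in duplicate with serial dilutions. Viable cells read by CellTiter-Glo 72 h later. IC50 from sigmoidal fit. At least two independent experiments.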

LNCaP = experiment: Antiproliferative activity against human LNCaP cells assessed as inhibition of cell growth incubated for 72 hrs by cell-titer glo assay; type: functional, cell-based; outline: as §1
K562 = experiment: Antiproliferative activity against human K562 cells assessed as inhibition of cell growth incubated for 72 hrs by cell-titer glo assay; type: functional, cell-based; conditions: K562, 72 h; outline: as §1
U-266 = experiment: Antiproliferative activity against human U-266 cells assessed as inhibition of cell growth incubated for 72 hrs by cell-titer glo assay; type: functional, cell-based; conditions: U-266, 72 h
[14] = Antiproliferative activity against human GM14788 cells assessed as inhibition of cell growth incubated for 72 hrs by cell-titer glo assay; type: functional, cell-based; conditions: GM14788, 72 h; outline: as §1
[15] = Clearance in nu/nu mouse at 10 mg/kg, iv by LC-MS analysis; type: ADME, organism-based; conditions: in vivo
[16] = Volume of distribution at steady state in Sprague-Dawley rat at 10 mg/kg, iv by LC-MS analysis; type: ADME, organism-based; conditions: in vivo, read-out: Vdss
[17] = Tmax in Beagle dog at 5 mg/kg, po by LC-MS analysis; type: ADME, organism-based, Canis lupus familiaris; conditions: in vivo
[18] = Oral bioavailability in Beagle dog at 5 mg/kg by LC-MS analysis; type: ADME, organism-based, Canis lupus familiaris; conditions: in vivo
A2780 = experiment: Induction of cell cycle arrest in human A2780 cells assessed as accumulation of cells in G2/M phase by measuring CDK1 phosphorylation on Tyr15 incubated for 24 hrs by Western blotting analysis; type: functional, cell-based; conditions: dose 0.02-0.2 µmol/L
Outline: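 A2780 ovarian carcinoma cells treated 24 h with a range of concentrations, with DMSO and nocodazole controls. 20 µg protein extract separated by SDS-PAGE and immunoblotted with chemiluminescent detection. Probed for total and phospho-Thr210 PLK1, phospho-Ser10 histone H3, phospho-Thr199 NPM and phospho-Tyr15 CDK1. Total NPM, tubulin and total CDK1 served as loading controls.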

Chain of Homeodomain-interacting protein kinase 1 (Homo sapiens) (Q86Z02 whole entry, looked up, the tested form may be a part): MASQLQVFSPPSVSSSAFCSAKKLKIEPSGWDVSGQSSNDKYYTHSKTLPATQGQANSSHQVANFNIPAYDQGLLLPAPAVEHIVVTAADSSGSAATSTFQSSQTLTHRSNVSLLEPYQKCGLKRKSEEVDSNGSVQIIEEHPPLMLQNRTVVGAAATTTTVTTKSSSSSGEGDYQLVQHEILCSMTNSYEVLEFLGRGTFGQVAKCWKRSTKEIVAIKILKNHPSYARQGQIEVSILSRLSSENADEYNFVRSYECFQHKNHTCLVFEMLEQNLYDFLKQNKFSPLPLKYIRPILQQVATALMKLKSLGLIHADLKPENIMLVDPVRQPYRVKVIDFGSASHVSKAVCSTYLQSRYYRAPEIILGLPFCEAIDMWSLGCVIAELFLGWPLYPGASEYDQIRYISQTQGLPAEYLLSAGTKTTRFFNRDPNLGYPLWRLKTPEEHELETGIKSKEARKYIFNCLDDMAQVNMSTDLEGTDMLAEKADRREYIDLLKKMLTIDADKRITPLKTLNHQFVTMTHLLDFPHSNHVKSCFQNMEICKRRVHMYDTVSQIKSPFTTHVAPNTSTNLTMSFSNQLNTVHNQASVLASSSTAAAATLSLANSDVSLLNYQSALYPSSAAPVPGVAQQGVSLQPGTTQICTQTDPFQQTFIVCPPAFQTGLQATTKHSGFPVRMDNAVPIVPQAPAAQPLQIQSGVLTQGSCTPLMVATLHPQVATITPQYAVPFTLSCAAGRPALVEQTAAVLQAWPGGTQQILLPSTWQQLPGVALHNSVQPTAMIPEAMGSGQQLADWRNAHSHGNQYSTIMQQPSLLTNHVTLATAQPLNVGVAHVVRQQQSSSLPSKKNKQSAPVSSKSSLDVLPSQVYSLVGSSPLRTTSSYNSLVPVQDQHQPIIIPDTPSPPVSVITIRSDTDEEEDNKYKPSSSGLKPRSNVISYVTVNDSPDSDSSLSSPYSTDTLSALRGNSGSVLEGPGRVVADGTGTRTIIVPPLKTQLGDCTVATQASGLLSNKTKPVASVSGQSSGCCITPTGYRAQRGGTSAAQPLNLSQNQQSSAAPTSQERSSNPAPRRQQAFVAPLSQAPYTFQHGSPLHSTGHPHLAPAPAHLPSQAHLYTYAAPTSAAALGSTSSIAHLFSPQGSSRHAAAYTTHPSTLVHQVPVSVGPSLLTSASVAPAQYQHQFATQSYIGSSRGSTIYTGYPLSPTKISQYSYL
Chain of Serine/threonine-protein kinase Nek3 (Homo sapiens) (P51956 whole entry): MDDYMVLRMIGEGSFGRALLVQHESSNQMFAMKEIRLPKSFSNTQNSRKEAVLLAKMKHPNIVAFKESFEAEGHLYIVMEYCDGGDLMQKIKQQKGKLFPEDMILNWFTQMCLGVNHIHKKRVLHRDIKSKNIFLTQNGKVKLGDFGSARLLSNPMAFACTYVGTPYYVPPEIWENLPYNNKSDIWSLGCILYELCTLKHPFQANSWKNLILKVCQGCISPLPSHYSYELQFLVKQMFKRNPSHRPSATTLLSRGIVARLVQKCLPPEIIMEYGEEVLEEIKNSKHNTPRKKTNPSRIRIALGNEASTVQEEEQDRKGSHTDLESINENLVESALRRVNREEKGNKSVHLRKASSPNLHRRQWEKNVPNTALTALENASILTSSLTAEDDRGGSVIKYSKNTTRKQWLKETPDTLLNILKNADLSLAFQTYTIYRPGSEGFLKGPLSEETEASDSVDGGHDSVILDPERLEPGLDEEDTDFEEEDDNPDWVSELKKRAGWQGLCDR
Chain of Serine/threonine-protein kinase 26 (Q9P289 whole entry): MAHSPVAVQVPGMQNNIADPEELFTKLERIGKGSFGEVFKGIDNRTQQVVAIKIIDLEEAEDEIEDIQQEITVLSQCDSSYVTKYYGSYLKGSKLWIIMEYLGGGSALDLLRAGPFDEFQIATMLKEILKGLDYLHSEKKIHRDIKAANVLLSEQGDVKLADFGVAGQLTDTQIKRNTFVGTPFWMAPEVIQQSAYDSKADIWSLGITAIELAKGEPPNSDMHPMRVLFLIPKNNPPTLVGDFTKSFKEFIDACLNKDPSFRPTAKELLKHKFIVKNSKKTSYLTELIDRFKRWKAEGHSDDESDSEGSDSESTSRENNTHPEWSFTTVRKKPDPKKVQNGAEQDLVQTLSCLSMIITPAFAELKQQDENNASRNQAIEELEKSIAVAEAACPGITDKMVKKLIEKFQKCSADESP
Chain of Ribosomal protein S6 kinase alpha-1 (Rattus norvegicus) (Q63531 whole entry, the tested form may be a part): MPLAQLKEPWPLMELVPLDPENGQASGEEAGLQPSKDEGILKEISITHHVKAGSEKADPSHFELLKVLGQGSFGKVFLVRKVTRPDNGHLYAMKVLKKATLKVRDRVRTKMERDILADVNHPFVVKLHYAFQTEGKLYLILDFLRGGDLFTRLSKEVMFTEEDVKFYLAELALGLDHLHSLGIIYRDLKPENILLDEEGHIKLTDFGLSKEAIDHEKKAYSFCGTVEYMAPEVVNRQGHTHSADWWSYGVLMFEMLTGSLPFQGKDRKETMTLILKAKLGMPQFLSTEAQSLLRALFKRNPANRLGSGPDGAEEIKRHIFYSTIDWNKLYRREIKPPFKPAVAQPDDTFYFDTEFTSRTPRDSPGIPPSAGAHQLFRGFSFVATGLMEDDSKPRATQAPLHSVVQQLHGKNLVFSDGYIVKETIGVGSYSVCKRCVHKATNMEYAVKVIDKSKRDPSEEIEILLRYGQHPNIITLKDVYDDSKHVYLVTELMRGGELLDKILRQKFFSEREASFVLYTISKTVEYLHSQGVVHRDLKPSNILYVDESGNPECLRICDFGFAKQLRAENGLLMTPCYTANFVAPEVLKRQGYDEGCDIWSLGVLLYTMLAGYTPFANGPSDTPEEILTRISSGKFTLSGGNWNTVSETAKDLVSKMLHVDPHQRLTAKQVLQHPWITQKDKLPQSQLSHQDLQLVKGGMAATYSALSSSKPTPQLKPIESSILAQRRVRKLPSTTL
Chain of RAC-alpha serine/threonine-protein kinase (P31749 whole entry): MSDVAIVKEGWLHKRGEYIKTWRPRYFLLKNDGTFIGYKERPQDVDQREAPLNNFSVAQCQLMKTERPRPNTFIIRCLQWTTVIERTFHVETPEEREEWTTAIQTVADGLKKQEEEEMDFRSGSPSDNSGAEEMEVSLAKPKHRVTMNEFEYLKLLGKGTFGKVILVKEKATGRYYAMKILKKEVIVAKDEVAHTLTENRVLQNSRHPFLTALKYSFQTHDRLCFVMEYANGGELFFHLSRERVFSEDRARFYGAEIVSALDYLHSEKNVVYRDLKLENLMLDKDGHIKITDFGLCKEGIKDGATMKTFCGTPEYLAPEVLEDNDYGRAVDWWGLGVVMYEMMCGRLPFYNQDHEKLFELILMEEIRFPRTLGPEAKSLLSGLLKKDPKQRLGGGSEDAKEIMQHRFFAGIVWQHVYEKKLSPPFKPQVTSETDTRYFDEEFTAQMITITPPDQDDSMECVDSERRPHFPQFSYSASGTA
Chain of Serine/threonine-protein kinase ULK3 (Homo sapiens) (Q6PHR2 whole entry): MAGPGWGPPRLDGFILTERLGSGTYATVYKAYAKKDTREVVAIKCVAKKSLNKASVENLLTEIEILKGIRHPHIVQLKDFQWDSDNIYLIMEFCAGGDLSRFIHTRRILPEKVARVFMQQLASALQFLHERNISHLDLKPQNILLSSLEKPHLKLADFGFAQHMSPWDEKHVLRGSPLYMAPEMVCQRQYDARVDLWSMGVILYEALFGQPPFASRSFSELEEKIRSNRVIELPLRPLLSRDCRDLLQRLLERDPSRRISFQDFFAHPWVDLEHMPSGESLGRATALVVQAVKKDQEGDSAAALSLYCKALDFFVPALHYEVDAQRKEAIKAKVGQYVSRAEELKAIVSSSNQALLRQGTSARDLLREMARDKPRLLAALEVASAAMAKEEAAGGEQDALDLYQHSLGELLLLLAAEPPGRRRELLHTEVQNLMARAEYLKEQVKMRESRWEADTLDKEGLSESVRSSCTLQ
Chain of Non-receptor tyrosine-protein kinase TYK2 (P29597 whole entry, the tested form may be a part): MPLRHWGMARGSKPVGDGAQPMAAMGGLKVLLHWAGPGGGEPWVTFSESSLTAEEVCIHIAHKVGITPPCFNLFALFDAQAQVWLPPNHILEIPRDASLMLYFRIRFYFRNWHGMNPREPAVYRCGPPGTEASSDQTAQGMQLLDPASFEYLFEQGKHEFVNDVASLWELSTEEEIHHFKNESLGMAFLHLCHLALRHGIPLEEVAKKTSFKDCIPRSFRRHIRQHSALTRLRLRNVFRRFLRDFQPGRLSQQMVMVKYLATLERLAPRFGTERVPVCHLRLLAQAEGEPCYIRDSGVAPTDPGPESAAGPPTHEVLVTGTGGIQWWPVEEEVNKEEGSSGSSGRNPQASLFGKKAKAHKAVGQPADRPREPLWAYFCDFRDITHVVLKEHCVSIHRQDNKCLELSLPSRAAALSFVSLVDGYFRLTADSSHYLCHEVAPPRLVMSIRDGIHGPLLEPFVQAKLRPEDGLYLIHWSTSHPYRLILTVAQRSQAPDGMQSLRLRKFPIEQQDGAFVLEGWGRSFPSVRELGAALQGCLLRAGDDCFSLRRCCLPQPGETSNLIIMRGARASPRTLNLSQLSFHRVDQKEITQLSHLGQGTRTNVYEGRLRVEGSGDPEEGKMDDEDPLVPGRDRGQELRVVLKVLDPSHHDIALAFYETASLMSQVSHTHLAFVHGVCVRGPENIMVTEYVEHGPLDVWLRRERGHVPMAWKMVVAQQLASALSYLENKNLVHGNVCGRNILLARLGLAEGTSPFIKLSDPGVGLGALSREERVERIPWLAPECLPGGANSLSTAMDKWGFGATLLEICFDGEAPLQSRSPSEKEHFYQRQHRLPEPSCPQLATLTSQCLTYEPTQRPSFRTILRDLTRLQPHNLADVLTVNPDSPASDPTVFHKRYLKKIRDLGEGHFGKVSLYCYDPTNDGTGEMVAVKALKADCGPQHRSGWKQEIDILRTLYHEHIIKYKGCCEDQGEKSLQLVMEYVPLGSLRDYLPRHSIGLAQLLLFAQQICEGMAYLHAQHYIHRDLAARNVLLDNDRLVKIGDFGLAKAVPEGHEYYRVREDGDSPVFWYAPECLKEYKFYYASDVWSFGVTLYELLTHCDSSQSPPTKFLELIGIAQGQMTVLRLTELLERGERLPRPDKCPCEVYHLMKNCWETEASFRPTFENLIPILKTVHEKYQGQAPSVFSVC

CN1CCN(c2ccc(OC(F)(F)F)c(Nc3ncc4c(n3)-c3c(c(C(N)=O)nn3CCO)CC4)c2)CC1 [ONVANSERTIB]
IC50 [1]: > 10 µM | IC50 [2]: > 10 µM | IC50 [3]: > 10 µM | IC50 [4]: > 10 µM | IC50 [5]: > 10 µM | IC50 [6]: > 10 µM | Activity [7]: 93% | Activity [8]: 113% | Activity [9]: 90% | Activity [10]: 118% | Activity [11]: 88% | Activity [12]: 127% | IC50 (T98G): 0.228 µM | IC50 (HCC1806): 0.018 µM | IC50 (HCT-116): 0.086 µM | IC50 (SW948): 0.124 µM | IC50 (COLO 320): 0.192 µM | IC50 (CAKI-2): 0.083 µM | IC50 (SK-LU-1): 0.443 µM | IC50 [13]: 0.048 µM | IC50 (OVCAR-8): 0.059 µM | IC50 (LNCaP): 0.082 µM | IC50 (K562): 0.087 µM | IC50 (U-266): 0.04 µM | IC50 [14]: 0.082 µM | clearance [15]: 2.36 L/h/kg | Vd [16]: 2.8 L/kg | Tmax [17]: 1.2 h | F [18]: 63% | Activity (A2780): Dose-Dependent Effect

From ChEMBL document CHEMBL5678806, “NMS-P937, an orally available, specific small-molecule polo-like kinase 1 inhibitor with antitumor activity in solid and hematologic malignancies” (Mol Cancer Ther, 2012)
